{"source": "ChEMBL document CHEMBL2146382", "about": "“Cytotoxic and antineoplastic activity of timosaponin A-III for human colon cancer cells” (J Nat Prod, 2011)", "key": {"HCT-15 [1]": {"system": "HCT-15", "assay": "Antineoplastic activity against human HCT15 cells xenografted nude in BALB/c mouse assessed as inhibition of rate of tumor size at 2 mg/kg, ip 3 times a week for 4 weeks relative to control", "format": "functional", "details": "HCT-15, ip, 672 h, route intraperitoneal", "in_short": "(§1)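 HCT-15 cells (2 × 10^6 in 200 μL medium) implanted subcutaneously in flanks of BALB/c-nu (nu/nu) mice; dosing began at ca. 80 mm3 tumours; groups of five, randomized. 2 or 5 mg/kg given ip three times weekly in ethanol–cremophor–H2O (0.5:0.5:99), vehicle controls; caliper volume (3.14·L·W·H/6) three times weekly for 30 days; Ki-67 immunohistochemistry on tumour sections (1:250, 4 °C overnight, DAB, hematoxylin counterstain).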"}, "HCT-15 [2]": {"system": "HCT-15", "assay": "Cell cycle arrest at […] phase in human HCT15 cells assessed as cyclin A down regulation at 5 to 20 uM after 12 to 24 hrs by Western blot analysis", "format": "functional, cell-based", "in_short": "(§2)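 HCT-15 cells in RPMI/10% FBS exposed to test compound at various concentrations; lysates quantified by BCA, 30–50 μg protein run on 10% SDS-PAGE, transferred to PVDF, blocked 1 h in 5% milk/PBST, primary antibodies overnight at 4 °C, HRP anti-mouse IgG 1:1500 for 3 h at room temperature, ECL detection.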"}, "HCT-15 [3]": {"system": "HCT-15", "assay": "Induction of apoptosis in human HCT15 cells assessed as increase in caspase-3 expression after 12 to 24 hrs by Western blot analysis", "format": "functional, cell-based", "in_short": "as §2"}, "HCT-15 [4]": {"system": "HCT-15", "assay": "Cell cycle arrest in human HCT15 cells assessed as accumulation at sub-G1 phase at 20 uM after 12 hrs using propidium-iodide staining by flow-cytometry (reference value: 5.2 %)", "format": "functional"}, "HCT-15 [5]": {"system": "HCT-15", "assay": "Cell cycle arrest in human HCT15 cells assessed as accumulation at G0/G1 phase at 20 uM after 24 hrs using propidium-iodide staining by flow-cytometry (reference value: 37.0 %)", "format": "functional"}, "HCT-15 [6]": {"system": "HCT-15", "assay": "Induction of apoptosis in human HCT15 cells assessed as suppression of Bcl2 expression at 5 to 20 uM after 24 hrs by Western blot analysis", "format": "functional, cell-based", "in_short": "(§3)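 HCT-15 cells (RPMI, 10% heat-inactivated FBS, antibiotics-antimycotics, 37 C, 5% CO2) exposed to compound. Cells lysed, protein measured by BCA, 30-50 μg per lane resolved on 10% SDS-PAGE and electroblotted to PVDF. Membranes blocked 1 h in 5% nonfat milk/PBST, probed with primary antibodies overnight at 4 C, then HRP anti-mouse IgG 1:1500 for 3 h at room temperature. Detection by ECL; β-actin antibody available.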"}, "HCT-15 [7]": {"system": "HCT-15", "assay": "Antineoplastic activity against human HCT15 cells xenografted in nude BALB/c mouse assessed as inhibition of rate of tumor size at 5 mg/kg, ip 3 times a week for 4 weeks relative to control", "format": "functional", "details": "HCT-15, ip, 672 h, route intraperitoneal", "in_short": "as §1"}, "HCT-15 [8]": {"system": "HCT-15", "assay": "Cytotoxicity against human HCT15 cells assessed as morphological changes with distinct rounded shapes and detachment after 12 to 24 hrs by phase-contrast microscopy", "format": "functional, cell-based", "in_short": "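HCT-15 cells treated with 0–20 μM for 12 and 24 h, vehicle-treated controls; morphology examined and photographed under phase-contrast microscope.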"}, "HCT-15 [9]": {"system": "HCT-15", "assay": "Cell cycle arrest at G0/G1 phase in human HCT15 cells assessed as suppression of Rb ser807/811 phosphorylation at 5 to 20 uM after 12 to 24 hrs by Western blot analysis", "format": "functional, cell-based", "in_short": "as §2"}, "HCT-15 [10]": {"system": "HCT-15", "assay": "Cell cycle arrest at G2/M phase in human HCT15 cells assessed as cyclin B1 down regulation at 5 to 20 uM after 12 to 24 hrs by Western blot analysis", "format": "functional, cell-based", "in_short": "as §2"}, "HCT-15 [11]": {"system": "HCT-15", "assay": "Cell cycle arrest in human HCT15 cells assessed as increase in cyclin E expression at 5 to 20 uM after 12 to 24 hrs by Western blot analysis", "format": "functional, cell-based", "in_short": "as §2"}, "HCT-15 [12]": {"system": "HCT-15", "assay": "Cell cycle arrest in human HCT15 cells assessed as accumulation at G2/M phase at 5 uM after 24 hrs using propidium-iodide staining by flow-cytometry (reference value: 22.4 %)", "format": "functional"}, "HCT-15 [13]": {"system": "HCT-15", "assay": "Cell cycle arrest in human HCT15 cells assessed as accumulation at sub-G1 phase at 5 uM after 24 hrs using propidium-iodide staining by flow-cytometry (reference value: 6.5 %)", "format": "functional"}, "HT-29": {"system": "HT-29", "assay": "Growth inhibition of human HT-29 cells", "format": "functional, cell-based", "in_short": "(§4)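 SRB assay: cells at 5 × 10^4 cells/mL were exposed to a concentration series for 3 days, fixed with 10% TCA and stained with sulforhodamine B. Survival was expressed as % of solvent-treated control and IC50 taken by nonlinear regression of % survival versus concentration. Media held 10% heat-inactivated FBS plus antibiotics: RPMI (HCT-15, HCT 116, HT-29), RPMI with 25 mM HEPES (SW480, SW620), DMEM (MRC-5, Hs68). Cultures were kept at 37 C, 5% CO2.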"}, "HCT-15 [14]": {"system": "HCT-15", "assay": "Cell cycle arrest at […] phase in human HCT15 cells assessed as CDK4 down regulation at 5 to 20 uM after 12 to 24 hrs by Western blot analysis", "format": "functional, cell-based", "in_short": "as §2"}, "HCT-15 [15]": {"system": "HCT-15", "assay": "Cell cycle arrest in human HCT15 cells assessed as accumulation at G2/M phase at 5 uM after 12 hrs using propidium-iodide staining by flow-cytometry (reference value: 15.7 %)", "format": "functional"}, "HCT-15 [16]": {"system": "HCT-15", "assay": "Cell cycle arrest in human HCT15 cells assessed as accumulation at G0/G1 phase at 10 uM after 12 hrs using propidium-iodide staining by flow-cytometry (reference value: 44.4 %)", "format": "functional"}, "HCT-15 [17]": {"system": "HCT-15", "assay": "Antineoplastic activity against human HCT15 cells xenografted in nude BALB/c mouse assessed as tumor growth inhibition at 2 to 5 mg/kg, ip 3 times a week for 4 weeks", "format": "functional, organism-based", "in_short": "as §1"}, "HCT-15 [18]": {"system": "HCT-15", "assay": "Cell cycle arrest in human HCT15 cells assessed as accumulation at sub-G1 phase at 20 uM after 24 hrs using propidium-iodide staining by flow-cytometry (reference value: 6.5 %)", "format": "functional"}, "HCT-15 [19]": {"system": "HCT-15", "assay": "Cell cycle arrest at G2/M phase in human HCT15 cells assessed as cyclin A down regulation at 5 to 20 uM after 12 to 24 hrs by Western blot analysis", "format": "functional, cell-based", "in_short": "as §2"}, "HCT-15 [20]": {"system": "HCT-15", "assay": "Induction of apoptosis in human HCT15 cells assessed as suppression of procaspase-8 expression at 5 to 20 uM after 12 to 24 hrs by Western blot analysis", "format": "functional, cell-based", "in_short": "as §3"}, "HCT-15 [21]": {"system": "HCT-15", "assay": "Cell cycle arrest at G0/G1 phase in human HCT15 cells assessed as decrease in c-Myc expression at 5 to 20 uM after 24 hrs by Western blot analysis", "format": "functional, cell-based", "in_short": "as §2"}, "HCT-15 [22]": {"system": "HCT-15", "assay": "Cell cycle arrest at M phase in human HCT15 cells assessed as decrease in cyclin B1 level at 5 to 20 uM after 12 to 24 hrs by Western blot analysis", "format": "functional, cell-based", "in_short": "as §2"}, "HCT-15 [23]": {"system": "HCT-15", "assay": "Cytotoxicity against human HCT15 cells after 3 days", "format": "functional, cell-based", "details": "HCT-15, 72 h", "in_short": "as §4"}, "HCT-15 [24]": {"system": "HCT-15", "assay": "Induction of apoptosis in human HCT15 cells assessed as PARP cleavage at 20 uM after 12 to 24 hrs by Western blot analysis", "format": "functional, cell-based", "in_short": "as §2"}, "HCT-15 [25]": {"system": "HCT-15", "assay": "Cell cycle arrest in human HCT15 cells assessed as accumulation at G0/G1 phase at 20 uM after 12 hrs using propidium-iodide staining by flow-cytometry (reference value: 44.4 %)", "format": "functional"}, "HCT-15 [26]": {"system": "HCT-15", "assay": "Cell cycle arrest in human HCT15 cells assessed as accumulation at sub-G1 phase at 10 uM after 24 hrs using propidium-iodide staining by flow-cytometry (reference value: 6.5 %)", "format": "functional"}}, "note": "The source made the active and inactive calls. No cut-off for these calls is given here."}
{"smiles": "C[C@H]1CC[C@@]2(OC1)O[C@H]1C[C@H]3[C@@H]4CC[C@@H]5C[C@@H](O[C@@H]6O[C@H](CO)[C@H](O)[C@H](O)[C@H]6O[C@@H]6O[C@H](CO)[C@@H](O)[C@H](O)[C@H]6O)CC[C@]5(C)[C@H]4CC[C@]3(C)[C@H]1[C@@H]2C", "note": "[TIMOSAPONIN AIII]", "values": [{"measurement": "inhibition in vivo at 2 mg/kg", "setting": "HCT-15 [1]", "result": 8.3, "unit": "%"}, {"measurement": "Activity", "setting": "HCT-15 [2]", "result": "Active"}, {"measurement": "Activity", "setting": "HCT-15 [3]", "result": "Active"}, {"measurement": "Activity", "setting": "HCT-15 [4]", "result": 41.8, "unit": "%"}, {"measurement": "Activity", "setting": "HCT-15 [5]", "result": 43.4, "unit": "%"}, {"measurement": "Activity", "setting": "HCT-15 [6]", "result": "Active"}, {"measurement": "inhibition in vivo at 5 mg/kg", "setting": "HCT-15 [7]", "result": 37.3, "unit": "%"}, {"measurement": "Activity", "setting": "HCT-15 [8]", "result": "Dose-dependent effect"}, {"measurement": "Activity", "setting": "HCT-15 [9]", "result": "Active"}, {"measurement": "Activity", "setting": "HCT-15 [10]", "result": "Active"}, {"measurement": "Activity", "setting": "HCT-15 [11]", "result": "Active"}, {"measurement": "Activity", "setting": "HCT-15 [12]", "result": 19.4, "unit": "%"}, {"measurement": "Activity", "setting": "HCT-15 [13]", "result": 7.2, "unit": "%"}, {"measurement": "IC50", "setting": "HT-29", "result": 10.3, "unit": "µM"}, {"measurement": "Activity", "setting": "HCT-15 [14]", "result": "Active"}, {"measurement": "Activity", "setting": "HCT-15 [15]", "result": 20.5, "unit": "%"}, {"measurement": "Activity", "setting": "HCT-15 [16]", "result": 43.2, "unit": "%"}, {"measurement": "TGI", "setting": "HCT-15 [17]", "result": "Active"}, {"measurement": "Activity", "setting": "HCT-15 [18]", "result": 39.7, "unit": "%"}, {"measurement": "Activity", "setting": "HCT-15 [19]", "result": "Active"}, {"measurement": "Activity", "setting": "HCT-15 [20]", "result": "Active"}, {"measurement": "Activity", "setting": "HCT-15 [21]", "result": "Active"}, {"measurement": "Activity", "setting": "HCT-15 [22]", "result": "Active"}, {"measurement": "IC50", "setting": "HCT-15 [23]", "result": 6.1, "unit": "µM"}, {"measurement": "Activity", "setting": "HCT-15 [24]", "result": "Active"}, {"measurement": "Activity", "setting": "HCT-15 [25]", "result": 12.2, "unit": "%"}, {"measurement": "Activity", "setting": "HCT-15 [26]", "result": 6.4, "unit": "%"}]}
